Assay results published in ChEMBL document CHEMBL1157796, “Coumarins from Galipea panamensis and Their Activity against Leishmania panamensis” (J Nat Prod, 2010).
In brackets after ≈: the same amount, converted by molar mass.

How the values were obtained:
Leishmania panamensis = assay: Antimicrobial activity against Leishmania panamensis M/HOM//87/UA140 transfected with p6.5-egfp after 72 hrs by MTT assay; type: functional, organism-based; details: M/HOM//87/UA140, 72 h
Outline: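 Axenic amastigotes of L. panamensis M/HOM//87/UA140 epirGFP strain (1 × 10^6 parasites/mL) incubated at 32 °C in Schneider's Drosophila medium pH 5.2 with 20% heat-inactivated FCS. Six concentrations, 3.1-100 µg/mL, from DMSO solutions, 72 h. MTT then added for 4 h, stopped with 2-propanol/SDS, OD 570 nm. DMSO-treated and untreated parasites as controls, amphotericin B as reference. Two independent experiments in triplicate, EC50 by Probit analysis.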

[1] = Selectivity index, ratio of CC50 for human U937 cells to EC50 for Leishmania panamensis M/HOM//87/UA140; type: toxicity, cell-based, U-937; details: read-out: Selectivity Index
[2] = Cytotoxicity against human U937 cells; type: cell-based, U-937

SMILES | EC50 (Leishmania panamensis) | selectivity ratio [1] | CC50 [2]
COc1ccc2ccc(=O)oc2c1-c1cocc1C | 10 µg/mL (≈ 39 µM) | 3 | 33 µg/mL (≈ 129 µM)
C=C(C)[C@H]1O[C@@H]1c1c(OC[C@H]2OC2(C)C)ccc2ccc(=O)oc12 (relative stereo) | 10 µg/mL (≈ 30.5 µM) | 1 | 9.7 µg/mL (≈ 29.5 µM)
COc1ccc2ccc(=O)oc2c1C(C=O)=C(C)C [MURRALONGIN] | > 100 µg/mL |  | 121 µg/mL (≈ 470 µM)
C=C(C)[C@H]1O[C@@H]1c1c(OC)ccc2ccc(=O)oc12 [PHEBALOSIN] |  | 1.5 | 20.7 µg/mL (≈ 80.1 µM)
